# Test results reported in ChEMBL document CHEMBL5136968, “Posttranslational modifications of α-conotoxins: sulfotyrosine and C-terminal amidation stabilise structures and increase acetylcholine receptor binding” (RSC Med Chem, 2021).
# Positions of bridges follow the written chain, without caps; N, C: chain ends. Non-standard residues stand in square brackets, D forms with d. Residues, ends and D or L forms follow the SMILES beside them. sY = N[C@@H](Cc1ccc(OS(=O)(=O)O)cc1)C(=O)O
# Key:
# [1] = target: Acetylcholine-binding protein (Lymnaea stagnalis, UniProt P58154); assay: Displacement of [3H]-epibatidine from Lymnaea stagnalis Acetylcholine-binding protein measured after 1 hr by liquid scintillation counter
# Method in brief: (§1)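 Recombinant AChBP expressed in E. coli (IPTG induction, 16 °C), coated onto wells at 1 ng μL−1. Incubated 1 h at 4 °C with [3H]-epibatidine (1 nM final) and increasing peptide in PBS with 0.05% BSA. Unbound ligand washed off; bound radioactivity counted by liquid scintillation. One-site competition fit gives Ki. Triplicate, three independent experiments; pKi as mean with 95% CI.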
# [2] = Displacement of [3H]-epibatidine from Aplysia californica Acetylcholine-binding protein measured after 1 hr by liquid scintillation counter; method in brief: as §1
# [3] = target: Neuronal acetylcholine receptor; alpha3/beta4 (Homo sapiens, UniProt P30926+P32297); assay: Antagonist activity at human alpha3beta4 nAChR in SH-SY5Y cells assessed as inhibition of calcium flux by FLIPR assay; format: cell-based
# Method in brief: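 SH-SY5Y cells (endogenous α3β4), grown in RPMI with 15% FBS, plated 100 000/well and cultured 48 h. Loaded with calcium 4 dye for 30 min at 37 °C. Peptides in PSS (pH 7.4) added 10 min before nicotine 30 μM. Fluorescence read at 470–495 nm excitation, 515–575 nm emission, every 1 s. Normalised to maximal nicotine response; four-parameter Hill fit; pIC50. Triplicate, three independent experiments.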
# Neuronal acetylcholine receptor; alpha3/beta4, sequence (P30926 whole entry): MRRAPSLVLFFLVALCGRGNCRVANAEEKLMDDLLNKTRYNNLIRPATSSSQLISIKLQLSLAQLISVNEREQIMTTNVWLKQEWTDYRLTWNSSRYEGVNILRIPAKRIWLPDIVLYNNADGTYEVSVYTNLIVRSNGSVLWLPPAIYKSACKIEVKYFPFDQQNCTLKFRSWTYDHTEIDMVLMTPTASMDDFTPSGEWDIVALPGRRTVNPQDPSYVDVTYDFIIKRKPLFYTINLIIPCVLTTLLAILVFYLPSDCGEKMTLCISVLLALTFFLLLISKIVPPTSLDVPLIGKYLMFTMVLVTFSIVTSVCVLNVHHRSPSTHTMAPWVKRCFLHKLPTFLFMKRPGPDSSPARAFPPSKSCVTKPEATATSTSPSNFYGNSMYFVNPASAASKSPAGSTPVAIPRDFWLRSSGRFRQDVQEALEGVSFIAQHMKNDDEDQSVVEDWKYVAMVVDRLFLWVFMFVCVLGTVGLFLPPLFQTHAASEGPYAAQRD
# Neuronal acetylcholine receptor; alpha3/beta4, sequence (P32297 whole entry): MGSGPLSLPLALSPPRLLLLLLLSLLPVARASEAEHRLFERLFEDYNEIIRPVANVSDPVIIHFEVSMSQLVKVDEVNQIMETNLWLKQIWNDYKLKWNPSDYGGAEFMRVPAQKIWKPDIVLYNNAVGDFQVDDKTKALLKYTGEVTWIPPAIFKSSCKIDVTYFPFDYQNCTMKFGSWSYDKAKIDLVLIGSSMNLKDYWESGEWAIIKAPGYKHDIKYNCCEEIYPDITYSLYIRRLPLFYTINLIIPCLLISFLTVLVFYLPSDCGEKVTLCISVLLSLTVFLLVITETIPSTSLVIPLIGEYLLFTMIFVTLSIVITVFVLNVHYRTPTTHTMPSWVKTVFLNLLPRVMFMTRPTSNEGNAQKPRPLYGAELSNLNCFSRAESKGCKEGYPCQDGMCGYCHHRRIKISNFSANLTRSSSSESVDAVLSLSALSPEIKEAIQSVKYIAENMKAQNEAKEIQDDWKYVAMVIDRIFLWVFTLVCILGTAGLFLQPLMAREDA
# Acetylcholine-binding protein, sequence (P58154 whole entry): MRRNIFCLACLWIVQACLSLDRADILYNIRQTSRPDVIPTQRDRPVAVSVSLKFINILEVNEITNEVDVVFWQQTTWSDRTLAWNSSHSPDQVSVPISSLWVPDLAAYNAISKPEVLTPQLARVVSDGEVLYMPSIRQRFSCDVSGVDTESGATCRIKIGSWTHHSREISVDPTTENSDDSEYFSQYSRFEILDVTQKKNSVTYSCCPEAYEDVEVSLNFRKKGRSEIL
Compound,Ki [1],pKi [2],IC50 [3]
C[C@@H]1NC(=O)[C@H](C)NC(=O)[C@@H]2CSSC[C@H](NC(=O)CNC(=O)CN)C(=O)N[C@@H](CSSC[C@@H](C(N)=O)NC(=O)[C@H](Cc3ccc(OS(=O)(=O)O)cc3)NC(=O)[C@H](CC(=O)O)NC(=O)[C@H](CCC(N)=O)NC(=O)[C@H](CC(N)=O)NC(=O)[C@H](CC(N)=O)NC1=O)C(=O)N[C@@H](CO)C(=O)N[C@@H](Cc1cnc[nH]1)C(=O)N1CCC[C@H]1C(=O)N[C@@H](C)C(=O)N2,5.37 µM,9.4,
C[C@@H]1NC(=O)[C@H](C)NC(=O)[C@@H]2CSSC[C@H](NC(=O)CNC(=O)CN)C(=O)N[C@@H](CSSC[C@@H](C(=O)O)NC(=O)[C@H](Cc3ccc(O)cc3)NC(=O)[C@H](CC(=O)O)NC(=O)[C@H](CCC(N)=O)NC(=O)[C@H](CC(N)=O)NC(=O)[C@H](CC(N)=O)NC1=O)C(=O)N[C@@H](CO)C(=O)N[C@@H](Cc1cnc[nH]1)C(=O)N1CCC[C@H]1C(=O)N[C@@H](C)C(=O)N2,> 100 µM,8,
C[C@@H]1NC(=O)[C@H](C)NC(=O)[C@@H]2CSSC[C@H](NC(=O)CNC(=O)CN)C(=O)N[C@@H](CSSC[C@@H](C(N)=O)NC(=O)[C@H](Cc3ccc(O)cc3)NC(=O)[C@H](CC(=O)O)NC(=O)[C@H](CCC(N)=O)NC(=O)[C@H](CC(N)=O)NC(=O)[C@H](CC(N)=O)NC1=O)C(=O)N[C@@H](CO)C(=O)N[C@@H](Cc1cnc[nH]1)C(=O)N1CCC[C@H]1C(=O)N[C@@H](C)C(=O)N2,24.5 µM,8.96,
C[C@@H]1NC(=O)[C@H](C)NC(=O)[C@@H]2CSSC[C@H](NC(=O)CNC(=O)CN)C(=O)N[C@@H](CSSC[C@@H](C(=O)O)NC(=O)[C@H](Cc3ccc(OS(=O)(=O)O)cc3)NC(=O)[C@H](CC(=O)O)NC(=O)[C@H](CCC(N)=O)NC(=O)[C@H](CC(N)=O)NC(=O)[C@H](CC(N)=O)NC1=O)C(=O)N[C@@H](CO)C(=O)N[C@@H](Cc1cnc[nH]1)C(=O)N1CCC[C@H]1C(=O)N[C@@H](C)C(=O)N2,> 100 µM,8.66,
"CSCC[C@@H]1NC(=O)[C@H](CC(N)=O)NC(=O)[C@@H]2CSSC[C@H](NC(=O)CN)C(=O)N[C@@H](CSSC[C@@H](C(N)=O)NC(=O)[C@H](Cc3ccc(O)cc3)NC(=O)[C@H](CC(=O)O)NC(=O)[C@@H]3CCCN3C(=O)[C@H](CC(N)=O)NC(=O)[C@H](CC(N)=O)NC1=O)C(=O)N[C@@H](CO)C(=O)N[C@@H](CC(=O)O)C(=O)N1CCC[C@H]1C(=O)N[C@@H](CCCNC(=N)N)C(=O)N2 (H-GCCSDPRCNMNNPDYC-NH2; disulfide 2-8, 3-16)",> 100 µM,7.57,0.347 µM
"CSCC[C@@H]1NC(=O)[C@H](CC(N)=O)NC(=O)[C@@H]2CSSC[C@H](NC(=O)CN)C(=O)N[C@@H](CSSC[C@@H](C(=O)O)NC(=O)[C@H](Cc3ccc(O)cc3)NC(=O)[C@H](CC(=O)O)NC(=O)[C@@H]3CCCN3C(=O)[C@H](CC(N)=O)NC(=O)[C@H](CC(N)=O)NC1=O)C(=O)N[C@@H](CO)C(=O)N[C@@H](CC(=O)O)C(=O)N1CCC[C@H]1C(=O)N[C@@H](CCCNC(=N)N)C(=O)N2 (H-GCCSDPRCNMNNPDYC-OH; disulfide 2-8, 3-16)",> 100 µM,6,1.35 µM
"CSCC[C@@H]1NC(=O)[C@H](CC(N)=O)NC(=O)[C@@H]2CSSC[C@H](NC(=O)CN)C(=O)N[C@@H](CSSC[C@@H](C(N)=O)NC(=O)[C@H](Cc3ccc(OS(=O)(=O)O)cc3)NC(=O)[C@H](CC(=O)O)NC(=O)[C@@H]3CCCN3C(=O)[C@H](CC(N)=O)NC(=O)[C@H](CC(N)=O)NC1=O)C(=O)N[C@@H](CO)C(=O)N[C@@H](CC(=O)O)C(=O)N1CCC[C@H]1C(=O)N[C@@H](CCCNC(=N)N)C(=O)N2 (H-GCCSDPRCNMNNPD[sY]C-NH2; disulfide 2-8, 3-16)",> 100 µM,8.38,0.0646 µM
"CSCC[C@@H]1NC(=O)[C@H](CC(N)=O)NC(=O)[C@@H]2CSSC[C@H](NC(=O)CN)C(=O)N[C@@H](CSSC[C@@H](C(=O)O)NC(=O)[C@H](Cc3ccc(OS(=O)(=O)O)cc3)NC(=O)[C@H](CC(=O)O)NC(=O)[C@@H]3CCCN3C(=O)[C@H](CC(N)=O)NC(=O)[C@H](CC(N)=O)NC1=O)C(=O)N[C@@H](CO)C(=O)N[C@@H](CC(=O)O)C(=O)N1CCC[C@H]1C(=O)N[C@@H](CCCNC(=N)N)C(=O)N2 (H-GCCSDPRCNMNNPD[sY]C-OH; disulfide 2-8, 3-16)",> 100 µM,6.5,0.501 µM
